According to ChEMBL document CHEMBL1154352, “Toll-like receptor 7 selective synthetic oligoribonucleotide agonists: synthesis and structure-activity relationship studies” (J Med Chem, 2009):
Active and inactive are the calls of the source. No cut-off for these calls is given here.

Key:
Homo sapiens [1] = species on record: Homo sapiens; assay: Immunostimulatory activity in human pDC assessed as induction of IL6 at 100 ug/ml after 24 hrs; type: functional
Procedure, shortened: (§1)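 Human pDCs plated at 1 × 10^6 cells/mL; compounds in PBS added, 37 °C for 24 h; supernatant cytokines/chemokines by human Luminex multiplex kit.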

Homo sapiens [2] = species on record: Homo sapiens; assay: Immunostimulatory activity in human mDC assessed as induction of IFNalpha at 100 ug/ml after 24 hrs; type: functional
Procedure, shortened: (§2)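 Human mDCs isolated from PBMCs by CD19+ B-cell depletion then BDCA1 positive selection; plated at 1 × 10^6 cells/mL, compounds in PBS, 37 °C for 24 h; supernatant cytokines by human Luminex multiplex. Representative of four independent experiments.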

Homo sapiens [3] = species on record: Homo sapiens; assay: Immunostimulatory activity in human mDC assessed as induction of TNFalpha at 100 ug/ml after 24 hrs; type: functional; procedure, shortened: as §2
PBMC [4] = assay: Immunomodulatory activity in human PBMC assessed as induction of IFN-alpha at 100 ug/ml after 24 hrs
Homo sapiens [5] = species on record: Homo sapiens; assay: Immunostimulatory activity in human mDC assessed as induction of IL6 at 100 ug/ml after 24 hrs; type: functional; procedure, shortened: as §2
PBMC [6] = assay: Immunomodulatory activity in human PBMC assessed as induction of MIP1beta after 24 hrs; type: functional, cell-based
Procedure, shortened: (§3)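 Human PBMCs plated at 5 × 10^6 cells/mL; compounds dissolved in PBS added at various concentrations, 37 °C for 24 h. Supernatant cytokines/chemokines quantified with human Luminex multiplex kit.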

PBMC [7] = assay: Immunomodulatory activity in human PBMC assessed as induction of MCP1 after 24 hrs; type: functional, cell-based; procedure, shortened: as §3
PBMC [8] = assay: Immunomodulatory activity in human PBMC assessed as induction of IL1-beta at 50 ug/ml after 24 hrs; type: functional, cell-based; procedure, shortened: as §3
PBMC [9] = assay: Immunomodulatory activity in human PBMC assessed as induction of MIP1alpha at 50 ug/ml after 24 hrs; type: functional, cell-based; procedure, shortened: as §3
[10] = target: Toll-like receptor 3 (Homo sapiens) (UniProt O15455); assay: Activation of human TLR3 expressed in HEK293 assessed as induction of NF-kappaB activity reporter gene assay; type: cell-based
Toll-like receptor 3 (Homo sapiens), sequence (O15455 whole entry): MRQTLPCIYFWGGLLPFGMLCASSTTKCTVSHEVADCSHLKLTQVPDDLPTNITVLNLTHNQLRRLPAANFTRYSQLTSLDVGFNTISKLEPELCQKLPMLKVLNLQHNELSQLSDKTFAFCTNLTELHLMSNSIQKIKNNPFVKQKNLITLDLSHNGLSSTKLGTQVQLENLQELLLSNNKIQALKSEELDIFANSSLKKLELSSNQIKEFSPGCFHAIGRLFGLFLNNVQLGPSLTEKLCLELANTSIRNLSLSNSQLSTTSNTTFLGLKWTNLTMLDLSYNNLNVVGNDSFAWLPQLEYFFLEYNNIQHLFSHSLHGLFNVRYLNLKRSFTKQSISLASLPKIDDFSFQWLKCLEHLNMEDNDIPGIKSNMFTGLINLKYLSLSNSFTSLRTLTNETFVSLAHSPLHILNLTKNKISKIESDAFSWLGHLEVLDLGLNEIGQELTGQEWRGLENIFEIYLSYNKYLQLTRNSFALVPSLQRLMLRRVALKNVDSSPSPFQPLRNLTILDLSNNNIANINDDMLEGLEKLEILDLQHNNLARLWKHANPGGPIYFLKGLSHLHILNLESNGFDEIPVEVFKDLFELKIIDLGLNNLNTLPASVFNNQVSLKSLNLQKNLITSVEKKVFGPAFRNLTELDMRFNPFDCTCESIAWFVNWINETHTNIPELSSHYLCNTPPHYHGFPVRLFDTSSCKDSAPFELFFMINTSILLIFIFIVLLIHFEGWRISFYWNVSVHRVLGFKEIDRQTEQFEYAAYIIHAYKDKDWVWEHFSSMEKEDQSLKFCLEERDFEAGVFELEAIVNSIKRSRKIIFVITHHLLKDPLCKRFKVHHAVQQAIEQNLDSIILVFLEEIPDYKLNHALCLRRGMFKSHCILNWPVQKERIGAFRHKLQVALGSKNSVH

PBMC [11] = assay: Immunomodulatory activity in human PBMC assessed as induction of IP10 at 50 ug/ml after 24 hrs; type: functional, cell-based; procedure, shortened: as §3
PBMC [12] = assay: Immunomodulatory activity in human PBMC assessed as induction of IFNalpha after 24 hrs; type: functional, cell-based; procedure, shortened: as §3
PBMC [13] = assay: Immunomodulatory activity in human PBMC assessed as induction of MCP1 at 50 ug/ml after 24 hrs; type: functional, cell-based; procedure, shortened: as §3
PBMC [14] = assay: Immunomodulatory activity in human PBMC assessed as induction of TNFalpha at 50 ug/ml after 24 hrs; type: functional, cell-based; procedure, shortened: as §3
Mus musculus = assay: Immunomodulatory activity in C57BL/6 mouse assessed as induction of IL12 release at 25 mg/kg, sc after 2 hrs by ELISA; type: functional, organism-based; design: dose 25 mg/kg
Procedure, shortened: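 Female C57BL/6 wild-type mice, 5–8 weeks old, n=3; compounds given subcutaneously at 10 or 25 mg/kg. Retro-orbital blood at 2 h; serum cytokines by mouse Luminex multiplex or IL-12 ELISA.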

PBMC [15] = assay: Immunomodulatory activity in human PBMC assessed as induction of IL10 after 24 hrs; type: functional, cell-based; procedure, shortened: as §3
PBMC [16] = assay: Immunomodulatory activity in human PBMC assessed as induction of TNFalpha after 24 hrs; type: functional, cell-based; procedure, shortened: as §3
PBMC [17] = assay: Immunomodulatory activity in human PBMC assessed as induction of IL6 after 24 hrs; type: functional, cell-based; procedure, shortened: as §3
PBMC [18] = assay: Immunomodulatory activity in human PBMC assessed as induction of MIP1beta at 50 ug/ml after 24 hrs; type: functional, cell-based; procedure, shortened: as §3
[19] = target: T1, Toll-like receptor 9 (Mus musculus) (UniProt Q9EQU3); assay: Activation of mouse TLR9 expressed in HEK293 assessed as induction of NF-kappaB activity reporter gene assay; type: cell-based
T1 sequence (whole entry): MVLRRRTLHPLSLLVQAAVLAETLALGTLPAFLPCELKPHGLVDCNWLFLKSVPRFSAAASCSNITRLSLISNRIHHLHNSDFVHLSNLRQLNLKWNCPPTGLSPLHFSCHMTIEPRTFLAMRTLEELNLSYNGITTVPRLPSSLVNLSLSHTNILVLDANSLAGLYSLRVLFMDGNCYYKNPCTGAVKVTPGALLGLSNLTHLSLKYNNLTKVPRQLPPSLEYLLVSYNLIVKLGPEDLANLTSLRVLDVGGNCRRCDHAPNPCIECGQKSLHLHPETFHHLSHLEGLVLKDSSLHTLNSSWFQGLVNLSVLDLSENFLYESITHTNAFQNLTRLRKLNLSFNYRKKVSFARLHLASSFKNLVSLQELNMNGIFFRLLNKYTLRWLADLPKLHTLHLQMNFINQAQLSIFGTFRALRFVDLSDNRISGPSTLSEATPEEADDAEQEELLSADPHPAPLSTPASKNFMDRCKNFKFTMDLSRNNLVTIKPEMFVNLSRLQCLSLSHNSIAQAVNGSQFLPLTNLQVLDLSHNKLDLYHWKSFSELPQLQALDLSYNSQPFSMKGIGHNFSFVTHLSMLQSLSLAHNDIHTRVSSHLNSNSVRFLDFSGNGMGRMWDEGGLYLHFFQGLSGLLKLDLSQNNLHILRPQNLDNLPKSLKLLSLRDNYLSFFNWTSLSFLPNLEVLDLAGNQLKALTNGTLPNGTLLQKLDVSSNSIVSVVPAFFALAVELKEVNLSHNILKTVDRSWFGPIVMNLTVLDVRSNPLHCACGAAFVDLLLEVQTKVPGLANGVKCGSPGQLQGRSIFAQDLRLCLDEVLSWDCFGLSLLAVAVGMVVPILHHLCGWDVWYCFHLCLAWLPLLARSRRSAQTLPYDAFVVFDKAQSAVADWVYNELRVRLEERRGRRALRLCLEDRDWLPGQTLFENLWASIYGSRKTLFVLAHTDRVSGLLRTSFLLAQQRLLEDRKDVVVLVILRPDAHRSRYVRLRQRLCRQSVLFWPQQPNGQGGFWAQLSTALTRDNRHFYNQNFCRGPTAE

Homo sapiens [20] = species on record: Homo sapiens; assay: Immunostimulatory activity in human mDC assessed as induction of IL12 at 100 ug/ml after 24 hrs; type: functional; procedure, shortened: as §2
PBMC [21] = assay: Immunomodulatory activity in human PBMC assessed as induction of IFNalpha at 50 ug/ml after 24 hrs; type: functional, cell-based; procedure, shortened: as §3
Homo sapiens [22] = species on record: Homo sapiens; assay: Immunostimulatory activity in human pDC assessed as induction of IP10 at 100 ug/ml after 24 hrs; type: functional; procedure, shortened: as §1
Homo sapiens [23] = species on record: Homo sapiens; assay: Immunostimulatory activity in human pDC assessed as induction of IFNalpha at 100 ug/ml after 24 hrs; type: functional; procedure, shortened: as §1
PBMC [24] = assay: Immunomodulatory activity in human PBMC assessed as induction of IL12 at 100 ug/ml after 24 hrs; type: functional, cell-based; procedure, shortened: as §3
PBMC [25] = assay: Immunomodulatory activity in human PBMC assessed as induction of IL12 at 50 ug/ml after 24 hrs; type: functional, cell-based; procedure, shortened: as §3
Homo sapiens [26] = species on record: Homo sapiens; assay: Immunostimulatory activity in human mDC assessed as induction of IP10 at 100 ug/ml after 24 hrs; type: functional; procedure, shortened: as §2
PBMC [27] = assay: Immunomodulatory activity in human PBMC assessed as induction of MIP1alpha after 24 hrs; type: functional, cell-based; procedure, shortened: as §3
PBMC [28] = assay: Immunomodulatory activity in human PBMC assessed as induction of IL6 at 50 ug/ml after 24 hrs; type: functional, cell-based; procedure, shortened: as §3

Question: For `Nc1ccn([C@@H]2O[C@H](COP(=O)(S)O[C@H]3[C@@H](O)[C@H](n4cnc5c(N)ncnc54)O[C@@H]3COP(=O)(S)O[C@H]3[C@@H](O)[C@H](n4cnc5c(N)ncnc54)O[C@@H]3CO)[C@@H](OP(=O)(S)OC[C@H]3O[C@@H](n4ccc(=O)[nH]c4=O)[C@H](O)[C@@H]3OP(=O)(S)OC[C@H]3O[C@@H](n4ccc5c(=O)[nH]c(N)nc54)[C@H](O)[C@@H]3OP(=O)(S)OC[C@H]3O[C@@H](n4cnc5c(N)ncnc54)[C@H](O)[C@@H]3OP(=O)(S)OC[C@H]3O[C@@H](n4ccc(N)nc4=O)[C@H](O)[C@@H]3OP(=O)(S)OC[C@H]3O[C@@H](n4ccc5c(=O)[nH]c(N)nc54)[C@H](O)[C@@H]3OP(=O)(S)OC[C@H]3O[C@@H](n4ccc(N)nc4=O)[C@H](O)[C@@H]3OP(=O)(S)OC[C@H]3O[C@@H](n4ccc(=O)[nH]c4=O)[C@H](O)[C@@H]3OP(=O)(S)OC[C@H]3O[C@@H](n4ccc(=O)[nH]c4=O)[C@H](O)[C@@H]3OP(=O)(S)OCC(O)COP(=O)(S)O[C@H]3[C@@H](O)[C@H](n4ccc(=O)[nH]c4=O)O[C@@H]3COP(=O)(S)O[C@H]3[C@@H](O)[C@H](n4ccc(=O)[nH]c4=O)O[C@@H]3COP(=O)(S)O[C@H]3[C@@H](O)[C@H](n4ccc(N)nc4=O)O[C@@H]3COP(=O)(S)O[C@H]3[C@@H](O)[C@H](n4ccc5c(=O)[nH]c(N)nc54)O[C@@H]3COP(=O)(S)O[C@H]3[C@@H](O)[C@H](n4ccc(N)nc4=O)O[C@@H]3COP(=O)(S)O[C@H]3[C@@H](O)[C@H](n4cnc5c(N)ncnc54)O[C@@H]3COP(=O)(S)O[C@H]3[C@@H](O)[C@H](n4ccc5c(=O)[nH]c(N)nc54)O[C@@H]3COP(=O)(S)O[C@H]3[C@@H](O)[C@H](n4ccc(=O)[nH]c4=O)O[C@@H]3COP(=O)(S)O[C@H]3[C@@H](O)[C@H](n4ccc(N)nc4=O)O[C@@H]3COP(=O)(S)O[C@H]3[C@@H](O)[C@H](n4cnc5c(N)ncnc54)O[C@@H]3COP(=O)(S)O[C@H]3[C@@H](O)[C@H](n4cnc5c(N)ncnc54)O[C@@H]3CO)[C@H]2O)c(=O)n1` (some centres undefined), which Activity (Homo sapiens [1]) is on record?
Answer: Its Activity is “Active”.

Question: What about the Activity (Homo sapiens [2]) of the same compound?
Answer: The Activity was “Active”.

Question: And the Activity (Homo sapiens [3])?
Answer: The Activity was “Active”.

Question: What about the IFN-alpha (PBMC [4]) of the same compound?
Answer: The IFN-alpha was 292 pg/mL.

Question: And the Activity (Homo sapiens [5])?
Answer: The Activity was “Active”.

Question: What about the Activity (PBMC [6]) of the same compound?
Answer: The Activity was “Dose-dependent effect”.

Question: What about the Activity (PBMC [7]) of the same compound?
Answer: Its Activity is “Dose-dependent effect”.

Question: What about the Activity (PBMC [8]) of the same compound?
Answer: Its Activity is 47 pg/mL.

Question: And the Activity (PBMC [9])?
Answer: The Activity was 2200 pg/mL.

Question: What about the Activity [10] of the same compound?
Answer: Its Activity is “inactive”.

Question: What about the Activity (PBMC [11]) of the same compound?
Answer: The Activity was 1020 pg/mL.

Question: And the Activity (PBMC [12])?
Answer: Its Activity is “Dose-dependent effect”.

Question: And the Activity (PBMC [13])?
Answer: Its Activity is 42100 pg/mL.

Question: What about the Activity (PBMC [14]) of the same compound?
Answer: The Activity was 39 pg/mL.

Question: What about the Activity (Mus musculus) of the same compound?
Answer: Its Activity is “Active”.

Question: What about the Activity (PBMC [15]) of the same compound?
Answer: Its Activity is “Dose-dependent effect”.

Question: What about the Activity (PBMC [16]) of the same compound?
Answer: The Activity was “Dose-dependent effect”.

Question: What about the Activity (PBMC [17]) of the same compound?
Answer: The Activity was “Dose-dependent effect”.

Question: And the Activity (PBMC [18])?
Answer: Its Activity is 5880 pg/mL.

Question: What about the Activity [19] of the same compound?
Answer: Its Activity is “inactive”.

Question: And the Activity (Homo sapiens [20])?
Answer: The Activity was “Active”.

Question: What about the Activity (PBMC [21]) of the same compound?
Answer: Its Activity is 434 pg/mL.

Question: What about the Activity (Homo sapiens [22]) of the same compound?
Answer: Its Activity is “Active”.

Question: What about the Activity (Homo sapiens [23]) of the same compound?
Answer: Its Activity is “Active”.

Question: What about the Activity (PBMC [24]) of the same compound?
Answer: Its Activity is 250 pg/mL.

Question: And the Activity (PBMC [25])?
Answer: The Activity was 223 pg/mL.

Question: What about the Activity (Homo sapiens [26]) of the same compound?
Answer: The Activity was “Active”.

Question: What about the Activity (PBMC [27]) of the same compound?
Answer: Its Activity is “Dose-dependent effect”.

Question: What about the Activity (PBMC [28]) of the same compound?
Answer: Its Activity is 791 pg/mL.
